SIRT5 inh = SIRT5 desuccinylase inhibitors, primary screen, biochemical, fluorescence imaging, single point, set 5. NAD-dependent protein deacylase sirtuin-5, mitochondrial (Homo sapiens), Q9NXA8. inhibition, % at 15 µM. actives 1.1% (n = 330,000). Purified SirT5, succinyl-peptide AMC, trypsin-coupled fluorescence; in the data active = inhibition above about 15%; inconclusive = no clear call, values can overlap the other calls
E-selectin induc = E-selectin induction in HUVECs, primary screen, imaging, HUVEC, immunofluorescence imaging, single point | normalized: neutral wells 0, TNF-alpha wells 100 | actives 0.37% (n = 260,000) | activation, % at 7.58 µM | AID 686992, 2013 | P16581;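 active = mean E-selectin-positive cell signal at least 10% of the positive control, reached in at least 60% of replicates, without over 20% cell loss; inconclusive = no rule given, readout overlaps actives, possibly toxicity-flagged; inactive = the rest, including those meeting only one limit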
Target sequence (P16581 whole entry, looked up): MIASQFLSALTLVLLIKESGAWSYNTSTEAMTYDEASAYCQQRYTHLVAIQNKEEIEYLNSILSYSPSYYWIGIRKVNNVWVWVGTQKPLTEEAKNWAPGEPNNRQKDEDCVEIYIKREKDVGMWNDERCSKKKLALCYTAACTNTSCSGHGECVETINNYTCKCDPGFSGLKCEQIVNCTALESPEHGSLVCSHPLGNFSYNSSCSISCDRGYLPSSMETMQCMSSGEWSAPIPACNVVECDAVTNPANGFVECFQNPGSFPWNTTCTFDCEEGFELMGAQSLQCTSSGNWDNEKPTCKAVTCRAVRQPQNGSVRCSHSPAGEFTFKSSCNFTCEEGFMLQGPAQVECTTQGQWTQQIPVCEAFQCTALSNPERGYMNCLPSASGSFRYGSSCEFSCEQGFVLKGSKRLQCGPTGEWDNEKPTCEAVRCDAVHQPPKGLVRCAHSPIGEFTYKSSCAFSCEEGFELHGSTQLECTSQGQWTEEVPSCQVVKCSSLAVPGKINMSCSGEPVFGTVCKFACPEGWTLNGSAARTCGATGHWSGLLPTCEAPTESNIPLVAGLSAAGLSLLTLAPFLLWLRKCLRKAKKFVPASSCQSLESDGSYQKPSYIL
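Material: HUVEC primary endothelial cells; Amount: 3,000 cells per well; Dosing: single concentration; Medium: EGM-2 growth medium on 0.1% gelatin-coated wells; Read-out basis: percent E-selectin-positive cells; Signal: immunofluorescence imaging; Control set: TNF-alpha, DMSO.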
DENV2 CPE = inhibitors of DENV2 cytopathic effect, primary screen, cell-based, plate reader, single concentration | CPE inhibition, % at 9.99 µM | actives 1.7% (n = 350,000) | DENV2-infected cells, cytopathic effect rescue; in the data active = CPE inhibition above about 20%, passing the limit was not always enough; inconclusive = no clear call, values can overlap the other calls; tested in BHK-21 cells;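 also: 0% = median of neutral control wells and 100% = median of positive control wells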
Active calls of the source: *; ? = inconclusive; · = not tested or not shown; ! = not active in a repeat. Shown are actives, neighbours in structure and some others; about 2.8% of the full set was active somewhere.

SMILES | SIRT5 inh | E-selectin induc | DENV2 CPE
C[C@@H]1CN([C@@H](C)CO)C(=O)Cc2cc(NS(=O)(=O)c3ccc(F)cc3)ccc2O[C@H]1CN(C)S(=O)(=O)c1ccc(Cl)cc1 | · | 33.9* | -7.0
CC(=O)NC[C@H]1[C@@H](c2ccc(-c3ccccc3F)cc2)[C@@H](CO)N1C(C)=O | -3.1 | -0.1 | 41.4*
CCCN(C)C[C@H]1Oc2ncc(-c3ccccc3)cc2C(=O)N([C@H](C)CO)C[C@H]1C | -0.2 | 0.2 | 0.9
COCC(=O)N(C)C[C@H]1Oc2ncc(C#C[C@H](C)O)cc2C(=O)N([C@@H](C)CO)C[C@@H]1C | -13.7 | -0.7 | -0.2
CC(C)(C)NC(=O)CC1C(=O)NCCN1Cc1c(F)cccc1Cl (stereo not drawn) | -2.2 | · | -3.7
COc1ccc(C(=O)NC2CC3CCCC(C2)N3Cc2ccccc2)c(OC)c1 (stereo not drawn) | 23.7* | · | -4.9
COc1cccc(-c2ccc3n(c2=O)C[C@H]2[C@H](CO)[C@@H](C(=O)N(C)C)N(C(=O)C4CC4)[C@@H]32)c1 | -26.3 | -0.1 | -1.1
Cc1noc(C)c1C(=O)N(C)C[C@@H]1OCc2ccccc2-c2ccccc2C(=O)N([C@H](C)CO)C[C@H]1C | 3.7 | -0.1 | 1.5
O=C(C[C@@H]1C=C[C@H](NC(=O)Nc2cc(F)ccc2F)[C@H](CO)O1)Nc1ccc(-c2ccccc2)cc1 | -1.7 | 0.4 | 10.1
CN1c2ccc(-c3cccc(F)c3)cc2[C@H]2[C@H](CCN2C(=O)c2ccccc2F)[C@H]1CO | 6.4 | -0.8 | 69.4*
CCCCNC(=O)O[C@H]1C[C@@H]2CCN3C(=O)CCC[C@H]([C@H]1Cc1ccccc1)[C@H]23 | 0.2 | · | 53.9*
COc1cccc(-c2ccc3c(c2)O[C@H](CN(C)C(=O)c2ccccc2F)[C@H](C)CN([C@H](C)CO)S3(=O)=O)c1 | 36.6*! | -0.1 | 5.0
CCOC(=O)C1=CCN(S(=O)(=O)c2ccccc2Br)C1c1ccc(Cl)c(Cl)c1 (stereo not drawn) | 25.0* | -0.1 | 10.7
C[C@@H]1CCCCO[C@@H](CN(C)C(=O)Nc2ccc(C(F)(F)F)cc2)[C@@H](C)CN([C@H](C)CO)C(=O)c2cc(NS(=O)(=O)c3ccc(F)cc3)ccc2O1 | 10.4 | · | 6.7
CN1CCN(NC(=S)Nc2ccc(Oc3ccccc3)cc2)CC1 | 6.2 | 223.1* | 1.9
O=C1C(Cl)=C(Nc2ccc(O)cc2)C(=O)c2ccccc21 | -2.0 | 0.5 | 8.1
O=C(c1cc2nc(-c3ccccc3)cc(-c3ccccc3)n2n1)N1CCCC1 | 1.6 | · | 1.1
COc1ccc2nc(SCC(=O)NCc3ccccc3)[nH]c2c1 | -1.4 | -0.1 | 1.0
C[C@H](CO)N1C[C@H](C)[C@@H](CN(C)C(=O)Nc2ccc3c(c2)OCO3)OCCCC[C@H](C)Oc2ccc(NC(=O)c3ccncc3)cc2C1=O | -4.4 | 0.0 | 3.4
O=S(=O)(NC[C@@H]1N[C@H](CO)[C@@H]1c1ccc(C2=CCCC2)cc1)c1ccccc1 | 4.0 | -0.2 | -10.8
COc1cccc(S(=O)(=O)N(C)C[C@H]2Oc3cc(C4=CCCC4)ccc3S(=O)(=O)N([C@H](C)CO)C[C@@H]2C)c1 | 3.2 | 0.0 | 37.6*
COc1ccc(CC(=O)Nc2ccc(C)c(S(=O)(=O)N3CCCCCC3)c2)cc1 | -3.0 | -0.4 | 35.4*
COc1ccccc1NC(=O)N1C[C@@H](O)COC[C@H]2O[C@@H](CC(=O)NCCc3ccccc3)CC[C@@H]21 | -4.2 | -0.1 | 2.1
C[C@@H]1CN([C@H](C)CO)C(=O)c2cccc(NS(=O)(=O)c3ccc(F)cc3)c2O[C@@H]1CN(C)C(=O)Nc1ccc2c(c1)OCO2 | -6.8 | 1.3 | 24.1*
Cc1noc(C)c1S(=O)(=O)Nc1ccc2c(c1)C(=O)N([C@@H](C)CO)C[C@@H](C)[C@@H](CN(C)CC1CCCCC1)OCCCC[C@H](C)O2 | 4.3 | -0.1 | 19.1
SMILES | SIRT5 inh | E-selectin induc | DENV2 CPE
CCCNC(=O)C[C@H]1CC[C@H]2[C@@H](COC[C@H](O)CN2C(=O)Nc2cccc(Cl)c2)O1 | 2.4 | 0.0 | 0.4
C[C@@H]1CN([C@H](C)CO)C(=O)Cc2cc(NS(=O)(=O)c3ccccc3)ccc2O[C@H]1CN(C)Cc1ccc(Cl)c(Cl)c1 | 18.1* | 0.0 | 32.6*
O=C(Cc1ccccn1)N1CC(=O)N2[C@H](CO)[C@@H](c3ccc(C#CC4CC4)cc3)[C@@H]2C1 | -3.6 | 0.1 | 7.2
C[C@H](CO)N1C[C@H](C)[C@H](CN(C)C(=O)C2CCCCC2)OCCCC[C@H](C)Oc2ccc(NS(=O)(=O)c3ccc(F)cc3)cc2C1=O | 3.7 | -0.1 | 6.3
CCC(=O)N1CCC2(CC1)CN(Cc1nccs1)[C@H](CO)c1c2c2ccc(OC)cc2n1C | · | -0.4 | 11.0
CO[C@H]1CN(C)C(=O)c2ccc(NC(C)=O)cc2OC[C@@H](C)N(CC2CCCCC2)C[C@@H]1C | -6.5 | -0.1 | -0.7
COc1cc2c(cc1OC)C(C)N(C(=O)Cn1ncc3c1-c1cc(C)ccc1OC3)CC2 (stereo not drawn) | · | · | 70.0*
CC(C)C#Cc1cnc2c(c1)C(=O)N([C@@H](C)CO)C[C@@H](C)[C@@H](CN(C)C(=O)C1CCC1)O2 | -1.9 | 0.2 | -2.7
CCC(=O)Nc1ccc2c(c1)OC[C@@H](C)N(C(C)=O)C[C@@H](C)[C@@H](OC)CN(C)C2=O | -2.7 | -0.1 | 23.9*
O=C(Cc1cccs1)NCCc1ccc(F)cc1 | -1.9 | · | -2.0
C[C@@H]1CN([C@@H](C)CO)S(=O)(=O)c2ccc(C#CC3CCCC3)cc2O[C@@H]1CN(C)C(=O)C1CC1 | 8.3 | 0.5 | -9.0
C[C@H](NC(=O)OCc1ccccc1)C(=O)NNC(=O)[C@H](Cc1ccccc1)NC(=O)OC(C)(C)C | -1.7 | · | 3.5
C[C@H](CO)N1C[C@H](C)[C@H](CN(C)Cc2ccc(C(=O)Nc3ccccc3N)cc2)Oc2ccc(NS(=O)(=O)c3ccc(Cl)cc3)cc2CC1=O | -2.2 | 2.0 | -2.1
COc1ccc(/C=C(/NC(=O)c2ccc(OC)c(OC)c2)C(=O)NCCc2c[nH]c3ccccc23)cc1 | -3.5 | · | 20.2*
CC(C)(C)C(=O)N1CCN(c2ccnc3cc(Cl)ccc23)CC1 | 0.8 | · | 8.4
Cc1ccc2c(c1)c1c3n2CCN(C(=O)C2CC2)C3CCC1 (stereo not drawn) | 0.1 | -0.8 | 54.4*
C[C@@H]1CN([C@H](C)CO)C(=O)Cc2cc(NC(=O)Nc3cccc4ccccc34)ccc2O[C@H]1CN(C)C(=O)Nc1ccc(F)cc1 | 2.3 | -1.8 | -7.6
Oc1cccc(Nc2ccccc2)c1 | · | · | 28.5*
CCC(=O)N1C[C@@H]2[C@H](c3ccccc31)[C@@H](CO)N2Cc1ccccc1F | 0.3 | 3.1 | 5.3
C[C@H](CO)N1C[C@H](C)[C@@H](CN(C)Cc2ccc(-c3ccccc3)cc2)Oc2ccc(NS(C)(=O)=O)cc2CC1=O | 0.0 | 1.5 | 19.8
Cc1noc(C)c1NC(=O)Nc1ccc2c(c1)C(=O)N([C@@H](C)CO)C[C@H](C)[C@@H](CN(C)S(=O)(=O)c1c(C)noc1C)OCCCC[C@@H](C)O2 | -3.3 | 0.0 | -1.2
O=C(N[C@H]1CC[C@H](CCNS(=O)(=O)c2cccc(Cl)c2)O[C@@H]1CO)c1ccc(F)cc1 | 0.6 | 0.2 | -3.8
Cc1noc(C)c1S(=O)(=O)Nc1ccc2c(c1)CC(=O)N([C@@H](C)CO)C[C@@H](C)[C@H](CN(C)CC1CCCCC1)O2 | 0.7 | 0.0 | 4.3
COc1cccc(-c2ccc3c(c2)[C@H]2[C@H](CCN2C(=O)c2ccccc2F)[C@@H](CO)N3C)c1 | · | 0.0 | -5.1
C[C@@H]1CCCCO[C@H](CN(C)Cc2ccncc2)[C@@H](C)CN([C@@H](C)CO)C(=O)c2cc(NC(=O)NC3CCCCC3)ccc2O1 | 5.9 | 0.4 | 75.4*
CO[C@@H]1CN(C)C(=O)c2cc(NS(=O)(=O)c3c(C)noc3C)ccc2OC[C@H](C)NC[C@@H]1C | -4.4 | -0.1 | 8.9
